Screens: PubChem, The Scripps Research Institute Molecular Screening Center
PRMT1 inh: blocks human protein arginine methyltransferase 1; Q99873; recombinant PRMT1, activity-based probe fluorescence polarization; inhibition, % at 2.79 µM; actives 1.3% (n = 370,000); AID 652257;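 active = inhibition above about 21% made by adding two undisclosed values, limit read from the data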
ABHD4 inh: inhibitors of mouse ABHD4; Q8VD66; purified mABHD4, FP-Rh probe fluorescence polarization; inhibition, % at 8.92 µM; actives 0.54% (n = 370,000); AID 720543;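 active = inhibition exceeding the mean over every tested compound plus 3 SD, cut at about 30% in these data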;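 note: 0% = plate median of compound wells and 100% = S159A mutant with DMSO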
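system = mouse ABHD4 enzyme, wild type | medium = HEPES pH 7.0, NaCl, Pluronic buffer | also added = FP-Rh probe | incubation = Enzyme–compound pre-incubation 45 min, then probe 60 min, both 25 °C | technique = fluorescence polarization, excitation 525 nm, emission 598 nm, BODIPY TMR filters | controls = S159A mutant high control, sample median low control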
SIAE primary: blocks human sialic acid acetylesterase; Q9HAT2; inhibition, % at 9.66 µM; SIAE FP-Rh probe binding, fluorescence polarization; actives 0.69% (n = 370,000);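 active = inhibition above a cutoff: mean of compounds within the control limits plus 3 SD of those, cut at about 17% in these data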;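 note: 0% = plate median of compound wells and 100% = probe without SIAE protein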
TCR CD3 inh: blocks the human TCR-CD3 interaction | TAMRA-labeled TCR probe fluorescence, biochemical | inhibition, % at 9.4 µM | actives 0.37% (n = 360,000); in the data active = inhibition above about 19%;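 note: recombinant mutant TCR 2C K166C tagged with TAMRA read by polarization; 0% = receptor in buffer alone and 100% = receptor with positive control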
HTRA1 inh: blocks human HTRA1 serine peptidase; Q92743; actives 0.5% (n = 340,000); inhibition, % at 5.96 µM; recombinant HTRA1, FP-rhodamine activity-based probe, fluorescence polarization; in the data active = inhibition above about 36%;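 note: 0% = enzyme with DMSO and 100% = wells lacking enzyme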
Target sequence (Q92743 whole entry, looked up): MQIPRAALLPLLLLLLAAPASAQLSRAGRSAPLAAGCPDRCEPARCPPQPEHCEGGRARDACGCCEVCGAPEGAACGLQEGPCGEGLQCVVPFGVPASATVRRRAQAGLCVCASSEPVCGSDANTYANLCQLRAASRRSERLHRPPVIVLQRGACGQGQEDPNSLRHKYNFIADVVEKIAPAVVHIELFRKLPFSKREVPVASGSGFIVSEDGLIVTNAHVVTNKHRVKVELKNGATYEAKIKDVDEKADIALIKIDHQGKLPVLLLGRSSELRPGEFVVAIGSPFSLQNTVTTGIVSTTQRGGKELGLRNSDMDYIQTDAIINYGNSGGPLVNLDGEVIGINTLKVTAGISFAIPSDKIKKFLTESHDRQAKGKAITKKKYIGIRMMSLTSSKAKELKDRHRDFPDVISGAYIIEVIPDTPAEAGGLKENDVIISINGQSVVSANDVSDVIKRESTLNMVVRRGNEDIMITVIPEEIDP
SIAE confirm: confirmation of human SIAE inhibitors; shares compounds with SIAE primary; SIAE FP-Rh activity-based probe, fluorescence polarization; inhibition, % at 9.66 µM; actives 13% (n = 2,300);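 active = mean inhibition of the replicates above the hit cutoff set in the primary screen, cut at about 17% in these data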;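 note: 0% = SIAE with DMSO and probe and 100% = probe without SIAE; inhibitors lower polarization as more probe stays unbound to SIAE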
Active calls of the source: *; . = no result shown. A selection: hits, their analogues and other compounds. The true share with any hit is near 2.7%.

SMILES | PRMT1 inh | ABHD4 inh | SIAE primary | TCR CD3 inh | HTRA1 inh | SIAE confirm
COc1ccc(/C=N/N2C(=O)CSC2=S)cc1 | 11 | 8 | -5 | 5 | 0 | .
Oc1c(Br)cc(Br)cc1C=Nc1cccc2ncccc12 | 3 | 19 | 22* | 15 | 32 | -3
CC(C)C1OC2(C)OC(=N)C1(C#N)C(C#N)(C#N)C2c1ccccc1 (stereo not given) | 25* | 35* | 22* | 18 | 7 | 10
Nc1nc2c(ncn2[C@@H]2O[C@H](C(=O)NCC3CCCCC3)[C@@H](O)[C@H]2O)c(=O)[nH]1 | 6 | 4 | -3 | 2 | . | .
Cc1ccc(/C=C/C(=O)N2CCN(S(=O)(=O)c3c(C)c(C)cc(C)c3C)CC2)o1 | 16 | 2 | 1 | 10 | -22 | .
O=C(/C=C/c1ccccc1)N1CCN(CC(O)COc2ccccc2)CC1 (stereo not given) | 1 | 2 | 19* | 0 | -8 | 0
CC(Oc1cc2oc(=O)c3c(c2cc1Cl)CCC3)C(=O)N1C[C@H]2C[C@@H](C1)c1cccc(=O)n1C2 (stereo not given in full) | 0 | 8 | 18* | 0 | -9 | 0
CN1/C(=C/C=C(C#N)C#N)C(C)(C)c2ccccc21 | -3 | -7 | 25* | -14 | -6 | 81*
O=C(Nc1ccccc1)Nc1csc2ccccc12 | 0 | 9 | 18* | 3 | . | -1
COc1ccc(OCCC(=O)Nc2ccc(S(N)(=O)=O)cc2)cc1 | -2 | 0 | 18* | -2 | -8 | -1
Cc1cccc(NC(=O)CNC(=O)c2ccc(S(=O)(=O)NCc3ccco3)cc2)c1C | 5 | 3 | -6 | -2 | -1 | .
COc1ccc(NC(=O)/C=C/c2cc(OC)c(OC)c(OC)c2)cn1 | -1 | 4 | 21* | 2 | 3 | 3
Cc1ccccc1Nc1c(-c2ccncc2)nc2ccc(Br)cn12 | 0 | -3 | -1 | 2 | -24 | .
COc1ccc(/C=N/N2C(=O)c3ccccc3C2=O)cc1 | 3 | 5 | 6 | -7 | 6 | .
C[C@@H]1COc2cccc(N3CCSCC3)c2S(=O)(=O)N1 | 4 | 0 | -4 | -5 | . | .
COc1ccc(CNc2ccc3c(c2)ncn3C)cc1OC | 4 | 5 | 18* | 1 | 1 | 6
COc1cccc(Nc2nc(CN)cs2)n1 | 0 | 10 | 22* | -3 | . | 6
CCOc1ccc(Nc2nc(N)c([N+](=O)[O-])c(NCc3ccccc3)n2)cc1 | -1 | 2 | 20* | 6 | 14 | 32*
CC(=O)Nc1csc2ccccc12 | -4 | 0 | -5 | 5 | 3 | .
COc1ccc(C(C)NC(=O)Cc2cccs2)cc1OC (stereo not given) | 2 | 2 | 2 | -7 | 5 | .
COc1ccc(CN2CCN(Cc3ccccc3F)CC2)c(OC)c1 | 6 | 7 | 17* | -3 | -8 | -5
CC1(C)CC(=O)c2cc(N=C/C(C(=O)c3ccccc3)=C(\O)c3ccccc3)c(=O)oc2C1 | -1 | 3 | 17* | 6 | 8 | 1
CCOC(=O)C(NC(=O)Nc1ccc(F)cc1F)(Oc1ccc(F)cc1)C(F)(F)F (stereo not given) | 1 | 3 | 6 | 0 | 8 | .
CSc1nc2c(c(=O)[nH]1)C(c1ccccc1)C1=C(CC(C)(C)CC1=O)N2 (stereo not given) | 1 | 0 | -1 | 1 | . | .
CN(C)c1ccc(NC(=O)CSc2nc(N)c(C(=O)Nc3ccc(N(C)C)cc3)s2)cc1 | 8 | 4 | 20* | -2 | 5 | 9
SMILES | PRMT1 inh | ABHD4 inh | SIAE primary | TCR CD3 inh | HTRA1 inh | SIAE confirm
O=C(NCCCN1CCOCC1)c1sc2cc(F)ccc2c1Cl | -4 | 3 | 1 | 6 | -3 | .
COC(=O)COc1ccc(/C=C2/NC(=O)N(CC(=O)OC)C2=O)cc1 | 2 | -3 | 10 | 6 | 1 | .
Cc1ccn2c(Nc3ccccc3C)c(-c3ccccn3)nc2c1 | -2 | 7 | 18* | -9 | 10 | 5
COc1ccc(CCNC(=O)CNCC(c2ccccc2)N(C)C)cc1OC (stereo not given) | 1 | 14 | 19* | -2 | 10 | 1
CCCc1nnc(SCc2ccc(OC)cc2)n1N | 0 | 5 | 18* | 5 | -1 | 1
Cc1ccc(C(=O)C[n+]2cccc3ccccc32)cc1 | -1 | 7 | -1 | 6 | -8 | .
CCC(=O)Nc1sccc1C(=O)OC | . | . | . | . | 4 | .
CN(C)c1ccc(/C=[N+](\[O-])C2N(c3ccccc3)C(=S)SC2(C)C)cc1 (stereo not given) | -2 | -3 | 26* | -1 | 0 | 2
CCC(=O)N1CCC(C)(C(=O)Nc2ccc(OC)c(OC)c2)C1 (stereo not given) | 6 | 7 | 18* | -3 | . | 4
CCC(=O)Oc1ccc(C/C(=N\O)c2ccc(O)cc2O)o1 | 9 | 16 | 37* | 0 | 23 | 28*
O=C(CNc1ccc(Br)cc1)NNC1=NCCC1 | 0 | 0 | 9 | -11 | 4 | .
CCOC(=O)c1c[nH]n(-c2ccc(C)cc2)c1=O | 4 | 3 | 18* | -4 | -2 | 1
Clc1ncc(CN2CCN(Cc3ccccc3)CC2)s1 | -3 | -2 | 28* | 6 | 1 | -3
COc1ccc(/C=C2/C(=O)ON=C2C)cc1Cl | 1 | 4 | 22* | -2 | 4 | 4
CCOCCCNC(=O)CN1C(=O)CSc2cc(S(=O)(=O)N3CCCCCC3)ccc21 | -2 | 4 | 31* | 9 | 4 | 0
CC(C)CNC(=O)OCc1cn(Cc2ccccc2F)nn1 | -5 | 7 | 7 | . | . | .
O=C(NC1CCCC1)[C@@H]1CCCN1C(=O)[C@@H](NS(=O)(=O)c1ccc(F)cc1F)c1ccccc1 | 2 | -6 | -3 | -2 | . | .
O=C(/C=C/c1ccco1)NC(=S)Nc1cccc([N+](=O)[O-])c1 | 20 | 21 | 23* | 3 | 7 | -16
Cc1cc(C)c(OCC(=O)NCCCn2nc(C)cc2C)c(C)c1 | -2 | 4 | -4 | 4 | 5 | .
CCC(CCC(=O)Nc1cccc([N+](=O)[O-])c1)C(=O)O (stereo not given) | 0 | 2 | 23* | 5 | -3 | 4
CCN1CCN(c2ccc(S(=O)(=O)N3CCCCC3)cc2NC(=O)c2cccc(OC(F)F)c2)CC1 | -1 | 5 | 20* | -4 | -17 | 7
O=C(NCc1ccccc1)[C@@H]1CCCN1C(=O)[C@H]1CCCN1C(=O)C1CCCCC1 | 0 | 4 | 11 | -3 | . | .
